Reference: paper PMC8733272 (iScience, 2021)
Substitutions are numbered along the chain they refer to. Entries after “also recorded” stand apart in the source; their conditions may differ.

Legend:
[1] = target: T1, N-terminally tagged WT-Parkin (Homo sapiens, UniProt O60260); assay: In vitro ubiquitin vinyl sulfone; assay type: biochemical; details: 3 μM pUb, 2 h; for Ub-VS charging of WT-Parkin: no E1, E2 or ATP
T1 sequence (O60260 1-465): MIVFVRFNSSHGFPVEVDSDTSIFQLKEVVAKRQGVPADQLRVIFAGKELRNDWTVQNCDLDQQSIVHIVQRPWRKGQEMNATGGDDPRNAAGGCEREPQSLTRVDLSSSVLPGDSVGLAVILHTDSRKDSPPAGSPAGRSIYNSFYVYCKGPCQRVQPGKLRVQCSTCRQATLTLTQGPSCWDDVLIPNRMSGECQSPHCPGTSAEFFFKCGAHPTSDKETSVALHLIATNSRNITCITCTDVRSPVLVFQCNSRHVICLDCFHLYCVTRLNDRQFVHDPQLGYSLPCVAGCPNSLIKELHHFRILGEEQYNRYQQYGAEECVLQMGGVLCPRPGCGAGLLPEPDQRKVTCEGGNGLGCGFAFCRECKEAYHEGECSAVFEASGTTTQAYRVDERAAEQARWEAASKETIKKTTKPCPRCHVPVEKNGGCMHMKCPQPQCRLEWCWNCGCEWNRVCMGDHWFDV
Outline: (§1)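 Tagged Parkin (WT or W403A), 2 μM, incubated with 10 μM Ub-VS and 3 μM pUb. Test compound at 0, 0.09, 0.27, 0.8, 2.5, 7.4, 22.2, 66.7 and 200 μM. Buffer: 50 mM HEPES, 150 mM NaCl, 1 mM TCEP, pH 8.0. Final DMSO 2% (v/v).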

[2] = target: T2, N-terminally tagged C431S-Parkin (Homo sapiens, UniProt O60260, C431S); assay: In vitro ubiquitin vinyl sulfone; assay type: biochemical; details: 200 μM compound, range of pUb concentrations
T2 sequence (O60260 1-465 C431S): T1 sequence (O60260 1-465) with C431S

[3] = tested on: GFP-Parkin expressing HeLa cells; assay: Parkin translocation assay; assay type: cell-based
Outline: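 HeLa cells stably expressing GFP-Parkin (lentiviral, blasticidin-selected, FACS-sorted for matched GFP) were seeded at 1.6×10^4 cells/well and recovered 24 h. Nuclei were Hoechst-stained 30 min. Cells were pre-treated 1 h with test compound, then given 20 μM CCCP. Live imaging every 10 min for 3 h at 20x, 37°C, 5% CO2, with 9 fields in each of 4 replicate wells.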

[4] = tested on: SH-SY5Y cells expressing the MitoQC construct; assay: MitoQC mitophagy assay; assay type: cell-based; details: 1 h pre-incubation, Antimycin + Oligomycin
Outline: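 SH-SY5Y cells carrying MitoQC were seeded at 1.6×10^4 cells/well on attachment factor and recovered 72 h. Cells were pre-treated 1 h with test compound, then given 5 μM Antimycin + 10 μM Oligomycin or DMSO for 8 h unless stated otherwise. Fixed in 2% PFA on ice 30 min, DAPI-stained, and imaged at 64x (25 fields, 4 replicate wells). mCherry puncta (mitolysosomes) were counted.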

[5] = target: T3, pParkin (Homo sapiens, UniProt O60260); assay: TR-FRET autoubiquitination assay with phospho-Parkin without pUb; assay type: biochemical; details: TR-FRET ratio, no pUb
T3 sequence (O60260 1-465): T1 sequence (O60260 1-465)

[6] = target: T4, WT-Parkin (Homo sapiens, UniProt O60260); assay: Parkin autoubiquitination by Western blot; assay type: biochemical; details: 5 min reaction at 37°C
T4 sequence (O60260 1-465): T1 sequence (O60260 1-465)
Outline: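 Untagged WT-Parkin was pre-incubated 30 min at 37°C with E1, E2 and test compound; the 2X mix held 40 nM E1, 800 nM E2 and 100 nM Parkin. Then 2X substrate mix was added (760 nM fluorescein-Ub, 50 μM ubiquitin, 10 μM pUb, 2 mM ATP) in HEPES pH 7.4 buffer with 1% DMSO, in 40 μL. Stopped after 5 min with SDS sample buffer; polyubiquitin smears were read by Western blot.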

[7] = target: Human MDR1 efflux transporter (MDCK-MDR1 cells) (Homo sapiens, UniProt P08183); assay: MDCK-MDR1 bidirectional permeability / efflux; assay type: in vitro ADME; details: average of inward and outward permeability
Outline: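 MDCK-MDR1 cells were seeded at 0.28×10^6 cells/mL on the apical side of transwell inserts and grown 7 days, with two media changes. Monolayers were rinsed in HBSS/1% HEPES pH 7.4. 1 μM test compound was added to the donor side (A>B and B>A); receivers held buffer with 1% BSA. Plates were shaken 2 h at 37°C. Donor was sampled at 0 and 120 min, receiver at 2 h, and quenched with acetonitrile plus internal standard for LC-MS/MS. Post-assay TEER had to exceed 430 ohm∗cm2. Papp = (dQ/dt)(1/C0)(1/A); ER = Papp B>A / Papp A>B.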

[8] = target: T5, N-terminally tagged W403A-Parkin (Homo sapiens, UniProt O60260, W403A); assay: In vitro ubiquitin vinyl sulfone; assay type: biochemical; details: 3 μM pUb, 1 h
T5 sequence (O60260 1-465 W403A): T1 sequence (O60260 1-465) with W403A
Outline: as §1

[9] = target: T6, WT-Parkin (substrate His-Miro1 186-591) (Homo sapiens, UniProt O60260); assay: Miro1 ubiquitination assay by Western blot; assay type: biochemical; details: His-Miro1 (186-591) substrate
T6 sequence (O60260 1-465): T1 sequence (O60260 1-465)
Outline: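 Run as the TR-FRET reaction with untagged WT-Parkin. Test compound was pre-incubated 30 min with E1, E2, Parkin and His-Miro1 186-591 (250 nM final); the 2X mix held 40 nM E1, 800 nM E2 and 100 nM Parkin. After 20 min the reaction was stopped in SDS sample buffer, then run on 4–12% bis-tris SDS-PAGE, PVDF transfer and IR-dye secondary imaging.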

[10] = target: T4, WT-Parkin; assay: Parkin catalytic poly-auto-Ub TR-FRET assay; assay type: biochemical; details: WT-Parkin with pUb
[11] = target: N-terminally tagged W403A-Parkin (UniProt O60260)

Human MDR1 efflux transporter (MDCK-MDR1 cells), sequence (P08183 whole entry): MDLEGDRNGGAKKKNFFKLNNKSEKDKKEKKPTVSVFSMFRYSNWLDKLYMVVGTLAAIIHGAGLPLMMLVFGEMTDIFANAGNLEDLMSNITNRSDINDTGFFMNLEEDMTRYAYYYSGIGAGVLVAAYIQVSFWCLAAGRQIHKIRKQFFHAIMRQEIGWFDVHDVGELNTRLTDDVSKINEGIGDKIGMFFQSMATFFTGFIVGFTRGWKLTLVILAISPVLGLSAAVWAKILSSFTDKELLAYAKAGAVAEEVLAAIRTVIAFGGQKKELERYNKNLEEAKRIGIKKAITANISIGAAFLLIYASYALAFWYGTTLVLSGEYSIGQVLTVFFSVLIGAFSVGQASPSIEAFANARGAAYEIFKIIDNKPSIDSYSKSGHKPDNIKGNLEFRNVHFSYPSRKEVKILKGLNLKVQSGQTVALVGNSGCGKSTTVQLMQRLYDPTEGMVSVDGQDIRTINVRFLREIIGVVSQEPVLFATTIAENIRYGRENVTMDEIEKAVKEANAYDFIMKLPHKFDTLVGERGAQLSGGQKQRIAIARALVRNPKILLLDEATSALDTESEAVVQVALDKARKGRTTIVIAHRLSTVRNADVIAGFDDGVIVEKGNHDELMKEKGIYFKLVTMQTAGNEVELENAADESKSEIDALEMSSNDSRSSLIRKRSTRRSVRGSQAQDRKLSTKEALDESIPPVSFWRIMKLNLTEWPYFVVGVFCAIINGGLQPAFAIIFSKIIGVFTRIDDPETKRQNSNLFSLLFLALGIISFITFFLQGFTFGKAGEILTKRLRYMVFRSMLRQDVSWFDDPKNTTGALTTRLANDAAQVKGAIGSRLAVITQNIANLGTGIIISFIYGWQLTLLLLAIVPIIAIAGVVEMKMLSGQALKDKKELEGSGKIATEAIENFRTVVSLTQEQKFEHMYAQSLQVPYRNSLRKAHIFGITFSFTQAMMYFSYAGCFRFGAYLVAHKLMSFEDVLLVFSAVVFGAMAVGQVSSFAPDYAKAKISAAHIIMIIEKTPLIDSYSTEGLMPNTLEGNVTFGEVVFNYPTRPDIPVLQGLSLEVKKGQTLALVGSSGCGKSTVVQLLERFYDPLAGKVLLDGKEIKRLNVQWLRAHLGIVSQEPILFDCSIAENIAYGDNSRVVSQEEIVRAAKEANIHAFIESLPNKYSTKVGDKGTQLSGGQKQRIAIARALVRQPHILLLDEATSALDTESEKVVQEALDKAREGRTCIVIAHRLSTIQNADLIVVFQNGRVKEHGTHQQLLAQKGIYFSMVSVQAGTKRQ

Row | Compound | Ub-VS charging of WT-Parkin [1] | concentration above which maximal efficacy is approached in Ub-VS charging ([1]; WT-Parkin) | Ub-VS charging of C431S-Parkin [2] | effect on Parkin translocation rate in the presence of valspodar ([3]; HeLa cells with and without valspodar (MDR1 inhibitor)) | effect on rate of Parkin translocation to mitochondria ([3]; eGFP-WT-Parkin HeLa, 1 h pretreatment, then CCCP) | effect on mitophagy, MitoQC [4] | activation of phospho-Parkin in the absence of pUb [5] | Parkin autoubiquitination by Western blot [6] | MDR1-MDCK avg (average of Papp AB/BA) [7] | Ub-VS charging of W403A-Parkin [8] | Miro1 ubiquitination by Western blot [9] | activity in TR-FRET autoubiquitination assay [10] | EC50 of pUb for Ub-VS charging of W403A-Parkin (gel shift), without BIO-2007817 [11]
1 | CO[C@H](C(=O)N1Cc2c(-c3ccc(C(=O)N4CCCc5ccccc54)cc3)cnn2C[C@H]1C(C)C)c1cnn(C)c1 (single isomer, unassigned) [BIO-2007817] | induced the appearance of slower-migrating Parkin species in a concentration-dependent manner | above 20 μM | not responsive; also recorded: no activity | No change in Parkin translocation rate | did not significantly change the rate of translocation of Parkin; also recorded: not able to promote Parkin translocation to depolarized mitochondria in HeLa cells | nor promote mitophagy in MitoQC SH-SY5Y cell lines | can act as an agonist for activated phospho-Parkin even in the absence of pUb | stimulated Parkin autoubiquitination as measured by Western blots in a concentration-dependent manner | 19.8 ×10⁻⁶ cm/s | further stimulated exposure of the active-site C431 | able to induce the appearance of monoubiquitinated forms of Miro1 |  | 
2 | CO[C@@H](C(=O)N1Cc2c(-c3ccc(C(=O)N4CCCc5ccccc54)cc3)cnn2C[C@H]1C(C)C)c1cnn(C)c1 (single isomer, unassigned) [BIO-2007818] | to a lesser extent |  |  |  |  |  |  | reduced ability to induce Parkin autoubiquitination |  | to a lesser extent | reduced ability |  | 
3 | Cc1n[nH]c(CC(=O)N2Cc3c(-c4ccc(C(=O)N5CCCc6ccccc65)cc4)cnn3C[C@H]2C)n1 [BIO-1984542, (R)-2-(3-methyl-1H-1,2,4-triazol-5-yl)-1-(6-methyl-3-(4-(1,2,3,4-tetrahydroquinoline-1-carbonyl)phenyl)-6,7-dihydropyrazolo[1,5-a]pyrazin-5(4H)-yl)ethan-1-one] | no significant activity |  |  |  |  |  |  | inactive | 4.4 ×10⁻⁶ cm/s |  | inactive | inactive | 
4 | Phospho-ubiquitin (pUb): Human Recombinant pSer65-Ubiquitin (from UniProt P0CG48 1-76) (natural protein) |  |  |  |  |  |  |  |  |  |  |  |  | 5.4 μM
